Screening results from PubChem BioAssay.
VIM-2 inh: VIM-2 metallo-beta-lactamase inhibitors, primary screen, biochemical, epi-absorbance readout, Pseudomonas aeruginosa enzyme; actives 0.89% (n = 290,000); inhibition, % at 5.6 µM; AID 1527, 2009; purified VIM-2, nitrocefin hydrolysis, epi-absorbance fluorescence;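 active = inhibition above the mean of all tested compounds plus 3 SD, cutoff set per screening run, cut at about 7.5% in these data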;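 note: red hydrolysis product quenches plate fluorescence so inhibitors raise well fluorescence; 0% = enzyme with DMSO and 100% = DMSO without enzyme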
proCasp7 act: procaspase-7 activators, primary screen, counter-screen for procaspase-3 activator project, biochemical, absorbance, HTS, human; recombinant procaspase-7, Ac-DEVD-pNA absorbance 405 nm; D23A/D198A/D206A triple mutant, cannot self-cleave; scale: DMSO 0, 5 µM enzyme 100; activation, % at 8.5 µM; AID 463210, 2010; actives 0.093% (n = 330,000);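 active = percent activation above the screen-wide mean plus 3 SD, cut at about 25% in these data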
Target sequence (P55210 whole entry D23A/D198A/D206A): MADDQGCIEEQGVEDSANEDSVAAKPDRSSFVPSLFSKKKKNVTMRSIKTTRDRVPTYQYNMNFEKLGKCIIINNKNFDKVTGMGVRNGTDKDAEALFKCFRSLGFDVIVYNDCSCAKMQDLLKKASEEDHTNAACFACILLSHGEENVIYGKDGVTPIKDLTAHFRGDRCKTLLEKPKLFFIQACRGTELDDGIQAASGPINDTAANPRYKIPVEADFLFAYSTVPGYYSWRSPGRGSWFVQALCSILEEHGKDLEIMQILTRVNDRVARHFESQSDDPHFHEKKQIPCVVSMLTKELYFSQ
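Detection: p-Nitroaniline absorbance at 405 nm, read at 0 and 120 min; system: Uncleavable procaspase-7 mutant enzyme; evaluation: % activation from two-timepoint absorbance difference, scaled to controls; times: 1 h enzyme–compound preincubation and 2 h substrate reaction, both 25 °C; buffer or medium: Zinc-free HEPES pH 7.4 with 300 mM NaCl, 0.01% Triton X-100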
PolyA inhibitor: polyadenylation inhibitors in yeast reporter cells, primary screen, luminescence, S. cerevisiae. S. cerevisiae SKY197-pL101 polyadenylation reporter, beta-gal luminescence; efflux-impaired pdr1/pdr3 knockout yeast; score 100 = 6 SD above DMSO. activity score, % at 12 µM. actives 0.02% (n = 300,000). AID 1875, 2009;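 active = lowest replicate activity score at least 50, where 100 means six control SD above control mean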;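 note: yeast exposed to compound for 9 h at 30 °C; higher score means more reporter readthrough which indicates perturbed polyadenylation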
IMP-1 inh-1: IMP-1 metallo-beta-lactamase inhibitors, primary screen, biochemical, epi-absorbance readout, Pseudomonas aeruginosa enzyme | metallo-beta-lactamase IMP-1 (Pseudomonas aeruginosa) | inhibition, % at 5.6 µM | actives 0.45% (n = 290,000) | purified IMP-1, nitrocefin hydrolysis, epi-absorbance fluorescence;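 active = inhibition above the mean plus 3 SD of all compounds in the same screening run, cut at about 4.5% in these data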;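 note: 0% = IMP-1 with DMSO and 100% = DMSO wells lacking enzyme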
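system = purified recombinant IMP-1 beta-lactamase | amount = 0.2 nM IMP-1, as dispensed | medium = HEPES buffer pH 7.1 with ZnSO4 and Brij 35 | times = 25 °C, 15 min preincubation, 25 min reaction | detection = plate fluorescence quenching by hydrolysis product, ex 480/em 530 nm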
Neddyl block: inhibitors of cullin neddylation, primary screen, biochemical, TR-FRET, uHTS, NAE and Ubc12. NEDD8-conjugating enzyme Ubc12 (Homo sapiens) + NEDD8-activating enzyme E1 regulatory …. AID 651699, 2012. calls only at 25 µM. actives 0.58% (n = 360,000); in the data active = inhibition above about 36%
proCasp3 act: activators of human procaspase-3 D3A mutant, primary screen, biochemical, absorbance, PC-3 D3A mutant, single concentration | Caspase-3 (Homo sapiens), P42574 | actives 0.11% (n = 330,000) | activation, % at 8.5 µM | recombinant procaspase-3 D3A, Ac-DEVD-pNA absorbance 405 nm;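 active = activation above the mean of all tested compounds plus 3 SD, cut at about 21% in these data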;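 note: 0% = DMSO alone and 100% = DMSO wells spiked with extra 5 µM PC-3 D3A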
Target sequence (P42574 whole entry D9A/D28A/D175A): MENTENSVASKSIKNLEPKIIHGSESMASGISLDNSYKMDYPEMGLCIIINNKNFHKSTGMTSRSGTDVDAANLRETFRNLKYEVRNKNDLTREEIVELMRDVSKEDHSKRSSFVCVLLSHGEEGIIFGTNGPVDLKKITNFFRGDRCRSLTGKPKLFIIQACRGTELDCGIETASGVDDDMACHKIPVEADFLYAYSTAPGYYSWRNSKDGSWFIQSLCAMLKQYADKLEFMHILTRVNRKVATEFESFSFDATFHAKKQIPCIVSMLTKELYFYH
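Compound: 8.5 µM single point, 0.8% DMSO / Material: Autoprocessing-dead procaspase-3 D3A mutant enzyme / Timing: 1 h preincubation plus 2 h reaction at 25 °C / Medium: Zinc-free HEPES/NaCl buffer with 0.01% Triton X-100 at pH 7.4 / Technique: 405 nm absorbance of p-nitroaniline, reads at 0 and 120 min / Repeats: one well per compound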
IMP-1 inh-2: IMP-1 metallo-beta-lactamase inhibitors, confirmation, selectivity assay for selective VIM-2 inhibitor project, biochemical, epi-absorbance readout, triplicate. shares compounds with VIM-2 inh. inhibition, % at 5.6 µM. purified IMP-1, nitrocefin hydrolysis, epi-absorbance fluorescence. 1,300 tested, under 10 active; call rule not given here;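 note: 0% = enzyme with vehicle and 100% = vehicle without enzyme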
VIM-2 FRET inh: VIM-2 inhibitors in FRET format, confirmation, artefact control for selective VIM-2 inhibitor project, biochemical, epi-absorbance artifact exclusion. shares compounds with VIM-2 inh. purified VIM-2, CCF2 FRET substrate hydrolysis. inhibition, % at 5.6 µM. actives 23% (n = 1,300). AID 1857, 2009;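 active = inhibition above the mean of all tested compounds plus 3 SD, cut at about 19% in these data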;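 note: 0% = VIM-2 plus DMSO and 100% = no enzyme wells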
TEM-1 inh: TEM-1 serine beta-lactamase inhibitors, counter-screen for VIM-2 inhibitor project, biochemical, epi-absorbance, HTS | shares compounds with VIM-2 inh | Purified TEM-1, nitrocefin hydrolysis, epi-absorbance fluorescence | inhibition, % at 5.6 µM | actives 3% (n = 1,300) | AID 1866, 2009;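 active = inhibition above that campaign's mean inhibition plus 3 SD, cut at about 0.46% in these data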;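 note: 0% = TEM-1 with DMSO and 100% = TEM-1 with 100 µM potassium clavulanate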
VIM-2 inh conf: VIM-2 metallo-beta-lactamase inhibitors, confirmation, biochemical, epi-absorbance, hits shared with IMP-1 screen; actives 96% (n = 1,300); shares compounds with VIM-2 inh; AID 2187, 2009; inhibition, % at 5.6 µM; purified VIM-2, nitrocefin hydrolysis;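 active = inhibition of the VIM-2 beta-lactamase enzyme above about 11% from the earlier first-round screen, limit read from the data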;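 note: 0% = VIM-2 with DMSO and 100% = buffer wells without enzyme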
PC3 D3A act: procaspase-3 activators, counter-screen for dual procaspase-3/7 activator project, biochemical, absorbance, PC-3 D3A mutant, human; shares compounds with proCasp7 act; recombinant PC-3 D3A, Ac-DEVD-pNA absorbance 405 nm; aspartates 9, 28, 175 changed to alanine; 100% = enzyme control; activation, % at 8.5 µM; 290 tested, under 10 active;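 active = mean percent activation across triplicates above a set limit taken from the earlier primary procaspase-3 screen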;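 note: 0% = DMSO wells and 100% = DMSO wells with 5 µM added PC-3 D3A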
Procasp7 act: activation of procaspase-7 enzyme – biochemical, absorbance, human, dual procaspase-3/-7 activator project, confirmation | shares compounds with proCasp7 act | recombinant procaspase-7, Ac-DEVD-pNA absorbance 405 nm; D23A/D198A/D206A mutant that cannot self-cleave | activation, % at 8.5 µM | 290 tested, under 10 active | AID 493115, 2011;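 active = mean activation above a set limit carried over from the earlier primary screen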;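 note: 0% = DMSO only and 100% = DMSO with added 5 µM PC-7 enzyme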
Neddyl conf: blockade of NEDD8 conjugation to cullin – biochemical, TR-FRET, single concentration, confirmation; shares compounds with Neddyl block; TR-FRET cullin neddylation biochemical assay; calls only at 25 µM; actives 13% (n = 1,800); in the data active = inhibition above about 40%;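 note: neddylation substrate is the cullin 1 ring ligase complex with SKP2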
The depositor's hits bear a star; i = inactive; . = no result given; + = active, no number. This is a sample that favours compounds with a hit; in the whole collection about 1.7% have one here.

SMILES | VIM-2 inh | proCasp7 act | PolyA inhibitor | IMP-1 inh-1 | Neddyl block | proCasp3 act | Neddyl conf | others
C[C@@H]1CN([C@@H](C)CO)C(=O)CCCn2nncc2CO[C@H]1CN(C)C(=O)Oc1cccc2ccccc12 | . | . | . | . | i | . | .
CN1C(=O)/C(=C/c2ccc(Cl)s2)C(=O)NC1=S | 2 | -7 | -8 | 9.7* | i | -4 | .
CN1CCN(c2ccc([N+](=O)[O-])c(Sc3nncn3C)c2)CC1 | -3 | -5 | 8 | -3 | i | -9 | .
CC1(O)CCC2C3CCC4=CC(=O)CCC4=C3C=CC21C (stereo not drawn) | . | . | . | . | + | . | i
Cc1ccc2c(C)c3ccc4ccccc4c3c[n+]2c1 | . | . | . | . | + | . | .
NC(N)=N/N=C/c1ccc(N2CCOCC2)cc1 | 3 | -1 | 12 | 0 | + | 0 | i
CCCCCCC(=O)N/N=C/c1c(O)n(CCCC)c(=S)[nH]c1=O | -2 | -20 | 0 | -1 | + | -19 | i
CCCCCCCC(=O)NC(Oc1ccccc1[N+](=O)[O-])C(Cl)(Cl)Cl (stereo not drawn) | -6 | -3 | -5 | -4 | i | 5 | .
NC(=O)CSP(=O)(c1ccccc1)c1ccccc1 | 0 | -16 | . | 3 | i | -11 | .
Cc1cc(N2CCCCC2)ccc1C=C1C(=O)N(C)C(=S)N(C)C1=O | 4 | -22 | 0 | 7.4* | i | -29 | .
O=C1C(=O)c2ccccc2-c2ccccc21 | 17* | -9 | -17 | 1 | i | -2 | . | IMP-1 inh-2=-5;VIM-2 FRET inh=-5;TEM-1 inh=-4;VIM-2 inh conf=18*
Cc1ccc(-n2nc(C)cc2NC(=O)COc2cc(C)cc3oc(=O)c4c(c23)CCC4)cc1 | -1 | 12 | -12 | 0 | + | 1 | i
CCS(=O)(=O)Nc1cccc(C(=C2CCCCC2)c2cnc[nH]2)c1 | . | 15 | . | . | i | 7 | .
O=S(=O)(NC1CN2CCC1CC2)c1ccc(Cl)cc1 (stereo not drawn) | -3 | 13 | 7 | -5 | i | -4 | .
O=C1NC(=O)C(=Cc2ccc(-c3ccc(S(=O)(=O)N4CCOCC4)cc3)o2)C(=O)N1 | -1 | -8 | 1 | 5.4* | i | -2 | .
O=C1CC=C2C3CC4N(CCC45c4ccccc4N1C25)CC3=CCO (stereo not drawn) | . | . | . | . | i | . | .
CCCCC(=O)N/N=C/c1c(O)n(CCc2ccccc2)c(=O)[nH]c1=O | -4 | -7 | -22 | -3 | + | -6 | i
CC(=NCCCn1ccnc1)c1c(O)n(-c2ccccc2)c(=O)[nH]c1=O | -2 | 5 | -20 | -4 | i | -4 | .
CCC(CO)NC(=O)C1C=C2c3cccc4[nH]cc(c34)CC2N(C)C1 (stereo not drawn) | 5 | 6 | -9 | 4 | . | -2 | .
CN(C)C(Cc1ccccc1)C(=O)c1ccccc1 (stereo not drawn) | -1 | -4 | 7 | -1 | i | 9 | .
O=c1[nH]c(=O)n(CCc2ccc(F)cc2)c(O)c1C=NCCCn1ccnc1 | -1 | 2 | -10 | -3 | i | 5 | .
Cc1ccc(-c2cc(-c3ccccc3)cc(-c3ccccc3)[n+]2-c2ccc(C(=O)O)cc2)cc1 | . | 2 | 17 | . | + | 1 | +
CN1CCN(C(=O)COc2ccc(Oc3ccccc3)cc2)CC1 | 1 | 9 | 6 | -5 | i | 5 | .
CC(C)CNC(=O)c1c(N)n(Cc2ccc3c(c2)OCO3)c2nc3ccccc3nc12 | 0 | 71* | -16 | 0 | . | -5 | . | PC3 D3A act=-29;Procasp7 act=-34
